# Only some compounds are listed: those with a hit (about 1.9% of all), similar ones and a draw of the others.
# M5 ag – CHRM5 agonism in calcium assay; P08912; actives 0.19% (n = 360,000); activation, % at 3 µM; CHO-K1 hM5 cells, Fluo-8 calcium fluorescence; 0% DMSO wells, 100% maximal acetylcholine response;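 active = activation above the run's mean over test compounds plus 3 SD, cut at about 23% in these data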;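 note: signal is peak over basal fluorescence ratio across the kinetic read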
# Target sequence (P08912 whole entry, looked up): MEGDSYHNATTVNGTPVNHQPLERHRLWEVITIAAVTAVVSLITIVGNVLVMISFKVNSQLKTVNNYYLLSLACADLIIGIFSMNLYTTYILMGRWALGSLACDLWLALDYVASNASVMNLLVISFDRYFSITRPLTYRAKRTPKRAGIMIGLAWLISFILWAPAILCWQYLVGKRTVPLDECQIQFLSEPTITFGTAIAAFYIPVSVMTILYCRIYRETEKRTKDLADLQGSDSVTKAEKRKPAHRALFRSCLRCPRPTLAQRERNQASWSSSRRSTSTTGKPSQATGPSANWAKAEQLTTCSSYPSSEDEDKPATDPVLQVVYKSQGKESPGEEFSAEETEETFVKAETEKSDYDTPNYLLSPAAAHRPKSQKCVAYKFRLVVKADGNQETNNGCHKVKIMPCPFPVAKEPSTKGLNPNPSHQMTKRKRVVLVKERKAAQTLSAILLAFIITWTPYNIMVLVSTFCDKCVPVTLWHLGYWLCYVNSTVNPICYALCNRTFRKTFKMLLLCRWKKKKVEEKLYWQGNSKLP
# CHRM4 agonist – agonists of human muscarinic M4 receptor (CHRM4); actives 0.14% (n = 360,000); activation, % at 3 µM; CHO-K1 hM4/Gqi5, Fluo-8 calcium fluorescence; vehicle 0%, full acetylcholine response 100%;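 active = activation above the run mean over all test wells plus 3 SD, cut at about 32% in these data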;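 note: peak over basal fluorescence ratio per well then scaled between controls; 0% = DMSO wells and 100% = acetylcholine at EC100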
# CHRM4 antagonist – blocks acetylcholine activation of human M4 receptor; P08173; CHO-hM4 cells, ACh EC80, Fluo-8 calcium fluorescence; inhibition, % at 3 µM; actives 0.73% (n = 360,000); AID 624125;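 active = inhibition above its plate's cutoff, the mean inhibition of sample wells plus 3 SD, cut at about 27% in these data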;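 note: 0% = acetylcholine EC80 with DMSO and 100% = DMSO without agonist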
# CHRM5 PAM – potentiates acetylcholine response at human M5 receptor; CHO-K1 hM5, Fluo-8 calcium, ACh EC20 PAM; 0% = ACh EC20, 100% = ACh EC100; actives 0.3% (n = 360,000); activation, % at 3 µM; P08912;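 active = activation above the run cutoff, the mean activation of all test compounds plus 3 SD, cut at about 18% in these data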
#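 System – CHO-K1 hM5 cells · Compound – 3 µM, single dose · Incubation – compound preincubation 140 s before EC20 acetylcholine addition · Technique – Fluo-8 calcium fluorescence · Measure – Max/basal fluorescence ratio as % of EC20–EC100 ACh window · Benchmarks – low control EC20 acetylcholine (0%), high control EC100 acetylcholine (100%) · Replication – singlicate, one well per test compound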
# M5 antag – CHRM5 antagonism in calcium assay. AID 624040. CHO-hM5 cells, Fluo-8 calcium fluorescence, ACh EC80. actives 0.59% (n = 360,000). inhibition, % at 3 µM. P08912;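 active = inhibition above a per-plate cutoff, the mean of that plate's test compounds plus 3 SD, cut at about 27% in these data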;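 note: 0% = acetylcholine EC80 with DMSO and 100% = DMSO without agonist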
# M4 PAM – potentiates acetylcholine response at human M4 receptor; P08173; CHO-K1 hM4/Gqi5, Fluo-8 calcium fluorescence, ACh EC20; 0% = ACh EC20, 100% = maximal ACh; activation, % at 3 µM; actives 0.4% (n = 360,000); AID 624126;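 active = activation above its plate's cutoff, the mean activation of sample wells plus 3 SD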
# The depositor's hits bear a star.
SMILES,M5 ag,CHRM4 agonist,CHRM4 antagonist,CHRM5 PAM,M5 antag,M4 PAM
O=C(NCCCNC(=O)c1cnccn1)c1ccc(Cl)cc1,-3,2,0,0,17,1
COc1ccc(CNC(=O)c2sc(=O)n(Cc3ccc(-c4ccccc4)cc3)c2C)cc1OC,8,21,-1,-24,30*,-4
CC1CN(C(=O)c2ccccc2OCc2ccc(Cl)cc2Cl)CC(C)O1 (stereo unspecified),-10,-1,9,-11,13,-11
CCCCn1c(N)c(N(CCOC)C(=O)C2CCN(S(=O)(=O)c3ccc(C)cc3)CC2)c(=O)[nH]c1=O,-5,0,-10,4,1,7
Cc1ccc(NC(=S)NC(NC(=O)c2ccccc2)C(Cl)(Cl)Cl)c(C)c1 (stereo unspecified),6,8,-24,-17,13,12
C#CCOCCOCCOCCNc1nc(N2CCN(C(=O)Cn3cc(CCO)nn3)CC2)nc(N2CCN(C(=O)Cn3cc(CCO)nn3)CC2)n1,2,0,2,5,-1,-1
Fc1ccc(C2=CC(c3ccco3)n3ncnc3N2)cc1 (stereo unspecified),2,2,2,-8,7,-1
NS(=O)(=O)c1ccc(CCNC(=O)NC2(C(F)(F)F)Oc3ccccc3O2)cc1,-13,0,7,31*,-12,-7
Cc1c(Cc2ccccc2)c(=O)oc2cc(OC(C)C(=O)NCC3CCC(C(=O)O)CC3)c(Cl)cc12 (stereo unspecified),2,1,-13,-8,15,1
O=C(Nc1cc(S(=O)(=O)N2CCOCC2)ccc1N1CCCC1)c1cccnc1Cl,2,0,28*,3,0,11
COc1ccc(S(=O)(=O)NCc2cccnc2)c(Cl)c1Cl,-1,2,-4,-3,6,3
COc1cc2cc(C(c3nnnn3C3CCCC3)N3CCCCC3)c(=O)[nH]c2cc1OC (stereo unspecified),-2,2,5,-12,34*,12
CCc1nc2ccc(C(=O)N3CCCCC3)cn2c1N(C)CCCc1ccccc1,-3,5,33*,-16,2,-11
CN(Cc1ccccc1)C1CCN(Cc2ccccc2[N+](=O)[O-])CC1,-21,1,48*,-15,11,-17
CCOc1ccc(OCC)c(NC(=O)CN2CCN(c3ccc(C)cc3C)CC2)c1,0,0,7,-4,-15,20*
O=C(c1ccc(=O)[nH]n1)N1CCN(S(=O)(=O)c2ccc(C(F)(F)F)cc2)CC1,-9,1,-16,-11,-2,2
CCc1cccc(CC)c1N1C(=O)C2=C(SCCCS2)C1=O,11,34*,7,-9,12,-13
Cc1ccc(-c2csc(NC(=O)c3c(C)noc3C)n2)s1,-6,7,2,-6,6,-7
Cc1ccc2c(c1)N(CC(=O)NCCCN1CCN(C)CC1)C(=O)CO2,-5,1,8,-4,10,-5
COC(=O)[C@@]12C[C@@H](CC(=O)NCc3cccc(C(F)(F)F)c3)C(=O)N(Cc3ccc4c(c3)OCO4)C1=CCC(C)(C)C2,-1,7,-7,14,-16,7
CCOC(=O)CC(NC(=O)c1ccco1)c1ccc(OC)cc1 (stereo unspecified),-4,0,-7,21*,-2,6
O=C(Nc1ccc(F)cc1F)Nc1csc2ccccc12,-2,12,6,-31,33*,-13
CC1(c2nc3ccccc3[nH]2)c2ccccc2C(=O)N1Cc1ccccc1 (stereo unspecified),-1,0,1,0,-1,0
Cc1sc[n+](CC(=O)c2ccc(Br)cc2)c1C,-6,0,3,-6,15,-4
CC(CCc1ccccc1)NC(=O)CCCn1ncn2c(cc3occc32)c1=O (stereo unspecified),-2,2,-5,5,3,7
SMILES,M5 ag,CHRM4 agonist,CHRM4 antagonist,CHRM5 PAM,M5 antag,M4 PAM
CN1CCN(c2ccccc2/C=C2/C(=O)Nc3ccccc32)CC1,-9,2,21,-19,83*,-16
Cc1nn(-c2ccccc2)c(C)c1C(=O)OCC(=O)Nc1ccccc1C(F)(F)F,-3,-3,-2,-5,-3,23*
CC1(c2nnc(Cc3ccccc3)o2)CC(c2ccccc2[N+](=O)[O-])=NO1 (stereo unspecified),3,1,-10,-1,-2,13
CC(NC(=O)CSc1ccccc1)c1ccccc1 (stereo unspecified),-1,0,1,-2,10,-2
CC(=O)Nc1ccc(CN2CCCN(C)CC2)cc1,-6,2,1,-16,30*,0
O=C(CCCn1ncn2c(cc3occc32)c1=O)NCc1cccc(Cl)c1,-3,3,-13,2,3,20*
COC(CN(C)C(=O)c1cn(C)c2ccc(S(=O)(=O)N(C)C3CCCCC3)cc2c1=O)OC,-6,1,2,-7,21,-3
Cc1csc(SCC(=O)NC2CCCC2)n1,0,0,3,-3,4,5
CC(=O)OCCCN(C)CC/C=C1/c2ccccc2CSc2ccccc21,-20,3,36*,-35,19,-53
Cc1cc(-n2cccn2)ccc1CN1CCN(C2CCCC2)C(CCO)C1 (stereo unspecified),-16,2,99*,-34,54*,-21
CC(C)CNc1nc(N)c([N+](=O)[O-])c(NCC2CCCO2)n1 (stereo unspecified),-1,2,1,11,-6,35*
Cc1cc(C)c(OCCOCCN2CCNCC2)c(C)c1,-8,2,-22,45*,-3,2
COc1ccc(C(=O)C2CCCN(Cc3nc4ccccc4nc3C)C2)cc1OC (stereo unspecified),-4,1,-8,0,-3,-2
CC(c1nccs1)N(C)C(=O)c1ccc(OC2CCN(CCc3ccccc3)CC2)cc1 (stereo unspecified),-9,2,31*,-14,36*,-16
Cc1cc(C)cc(NCCC#N)c1,0,0,-9,-10,15,-1
COc1ccc(-c2csc(NC(=O)c3ccccc3S(C)(=O)=O)n2)cc1,3,10,-4,-6,4,0
COc1ccc(C(C)(O)c2nc(-c3ccc(OC)c(OC)c3)cs2)cc1 (stereo unspecified),0,1,-17,3,3,25*
COc1ccc(NS(=O)(=O)c2ccc(-c3coc(C)n3)cc2)cc1OC,7,28,47*,-14,51*,-14
